Data on 27 compounds can be found in ChEMBL document CHEMBL1145545, “Discovery of a novel A2B adenosine receptor antagonist as a clinical candidate for chronic inflammatory airway diseases” (J Med Chem, 2008).

The species entered for test [1] is Homo sapiens. Put plainly: Selectivity for human recombinant adenosine A2B receptor over human recombinant adenosine A1 receptor.
Test [2] concerns the target T1, Adenosine receptor A2b (Homo sapiens, UniProt P29275).
T1 sequence (P29275 whole entry): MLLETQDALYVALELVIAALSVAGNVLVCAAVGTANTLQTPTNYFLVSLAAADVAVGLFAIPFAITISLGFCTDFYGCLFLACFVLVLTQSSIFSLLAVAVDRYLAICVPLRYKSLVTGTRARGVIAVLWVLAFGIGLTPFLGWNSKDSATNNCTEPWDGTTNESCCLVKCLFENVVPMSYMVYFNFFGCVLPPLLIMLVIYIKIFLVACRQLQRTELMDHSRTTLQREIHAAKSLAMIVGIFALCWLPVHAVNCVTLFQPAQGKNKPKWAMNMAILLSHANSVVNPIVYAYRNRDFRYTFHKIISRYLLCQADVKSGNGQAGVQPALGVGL
Put plainly: Displacement of [3H]ZM-241385 from human recombinant adenosine A2B receptor expressed in HEK293 cells. The test is classed as cell-based. In outline:
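Membranes from HEK293 cells stably expressing human A2B receptor; competition with 10 nM radioligand, 50 µg membrane protein, in 50 mM Tris/1 mM EDTA with 1 U/mL adenosine deaminase, 25 °C for 90 min with gentle agitation; filtration, four ice-cold Tris/MgCl2 washes. Nonspecific binding defined with 10 µM unlabelled ligand; Ki calculated.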

Test [3] concerns the target T2, Adenosine receptor A1 (Homo sapiens, UniProt P30542).
T2 sequence (P30542 whole entry): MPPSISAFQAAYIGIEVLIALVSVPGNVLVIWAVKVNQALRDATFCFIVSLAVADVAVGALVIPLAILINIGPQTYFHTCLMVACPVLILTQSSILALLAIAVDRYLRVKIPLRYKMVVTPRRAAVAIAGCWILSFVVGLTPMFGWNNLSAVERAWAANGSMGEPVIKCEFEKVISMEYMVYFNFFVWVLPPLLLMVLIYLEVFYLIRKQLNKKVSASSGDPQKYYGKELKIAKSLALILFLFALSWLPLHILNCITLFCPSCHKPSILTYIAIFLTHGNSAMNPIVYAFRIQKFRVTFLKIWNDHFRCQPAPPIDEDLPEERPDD
Put plainly: Displacement of [3H]CPX from human recombinant adenosine A1 receptor expressed in CHO cells. The format is cell-based. In outline:
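CHO cell membranes stably expressing human A1 receptor; 0.5 nM [3H]CPX competed with test compound in 50 mM Tris/1 mM EDTA plus 1 U/mL adenosine deaminase, 25 °C, 90 min, gentle agitation; filtration and four ice-cold Tris/MgCl2 washes. Nonspecific binding defined with 1 µM CPX; Ki values derived.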

Test [4] concerns the target Adenosine receptor A2a (Homo sapiens, UniProt P29274). Put plainly: Displacement of [3H]ZM-241385 from human recombinant adenosine A2A receptor expressed in HEK293 cells. The test is classed as cell-based. In outline: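 Membranes from HEK293 cells stably expressing human A2A receptor; 2 nM radioligand competed in 50 mM Tris/1 mM EDTA with 1 U/mL adenosine deaminase for 90 min at 25 °C with agitation; filtration, four ice-cold Tris/MgCl2 washes. Nonspecific binding defined with 1 µM unlabelled ligand; Ki computed.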
(In general: In a radioligand displacement assay an active substance lowers the binding of a labelled ligand.)

Test [5] concerns the target T3, Adenosine receptor A3 (Homo sapiens, UniProt P0DMS8).
T3 sequence (P0DMS8 whole entry): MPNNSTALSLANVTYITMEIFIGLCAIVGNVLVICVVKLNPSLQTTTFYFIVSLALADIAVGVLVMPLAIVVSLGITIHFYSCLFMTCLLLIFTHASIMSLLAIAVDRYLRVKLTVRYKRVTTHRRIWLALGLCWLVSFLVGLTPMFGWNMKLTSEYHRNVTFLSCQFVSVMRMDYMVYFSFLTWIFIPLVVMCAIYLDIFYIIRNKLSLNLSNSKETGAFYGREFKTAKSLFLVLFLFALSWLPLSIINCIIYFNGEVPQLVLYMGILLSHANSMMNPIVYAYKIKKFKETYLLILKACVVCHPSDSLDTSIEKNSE
The test can be described thus: Displacement of [125I]ABMECA from human recombinant adenosine A3 receptor expressed in CHO cells. The format is cell-based. A digest of the protocol:
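Human A3 receptor stably expressed in CHO cells; membranes incubated with 0.1 nM 125I-AB-MECA and test compound in 50 mM Tris, 1 mM EDTA, 10 mM MgCl2 plus 1 U/mL adenosine deaminase, 25 °C, 90 min; filtration, four ice-cold washes. Nonspecific binding defined with 1 µM IB-MECA; Ki determined.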

Test [6] is filed under the species Homo sapiens. The test can be described thus: Selectivity for human recombinant adenosine A2B receptor over human recombinant adenosine A2A receptor.
For test [7], the species on record is Homo sapiens. The test can be described thus: Selectivity for human recombinant adenosine A2B receptor over human recombinant adenosine A3 receptor.

One may read the Ki as the dissociation constant of the complex between target and ligand, obtained from inhibition or displacement.

Adenosine receptor A2a, sequence (P29274 whole entry): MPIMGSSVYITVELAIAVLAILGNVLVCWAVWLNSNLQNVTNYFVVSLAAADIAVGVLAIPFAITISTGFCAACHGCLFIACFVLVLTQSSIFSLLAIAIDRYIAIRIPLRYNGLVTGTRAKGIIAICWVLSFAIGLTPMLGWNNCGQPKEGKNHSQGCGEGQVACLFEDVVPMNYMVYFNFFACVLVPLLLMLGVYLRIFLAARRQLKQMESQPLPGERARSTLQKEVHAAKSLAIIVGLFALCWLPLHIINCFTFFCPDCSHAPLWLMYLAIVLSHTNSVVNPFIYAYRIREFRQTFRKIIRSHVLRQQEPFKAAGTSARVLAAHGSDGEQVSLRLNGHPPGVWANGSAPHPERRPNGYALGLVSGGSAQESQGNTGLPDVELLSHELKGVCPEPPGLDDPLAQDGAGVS

Consider `CCn1c(=O)n(CC2CC2)c(=O)c2[nH]c(-c3cnn(Cc4cccc(C(F)(F)F)c4)c3)nc21`, for which the Ratio Ki stood at 10 in test [1], 12 in test [6] and 15 in test [7]. For the same compound, the Ki in test [2] stood at 22 nM; in test [3], 218 nM; in test [4], 272 nM; in test [5], 326 nM.

In the case of `CCn1c(=O)n(CC2CC2)c(=O)c2[nH]c(-c3cn[nH]c3)nc21`, the Ratio Ki in test [1] turned out to be 2; in test [6], 6. The Ki in test [2] is 38 nM; in test [3], 76 nM; in test [4], 234 nM.

With `CCCn1c(=O)c2[nH]c(-c3cnn(Cc4cccc(F)c4)c3)nc2n(CCC)c1=O`, the Ratio Ki came out at 13 in test [1], 17 in test [6] and 4 in test [7].

For the compound `CCn1c(=O)c2[nH]c(-c3cnn(Cc4cccc(C(F)(F)F)c4)c3)nc2n(C)c1=O`, the figures for the Ratio Ki in test [1], in test [6] and in test [7] were 45, 39 and 43, respectively. The inhibition constant Ki was 6 nM in test [2], 274 nM in test [3], 234 nM in test [4] and 262 nM in test [5].

In the case of `CCCn1c(=O)c2[nH]c(-c3cnn(Cc4cc(-c5ccc(C(F)(F)F)cc5)on4)c3)nc2n(CC)c1=O`, the values for the Ratio Ki in test [1], in test [6] and in test [7] were 87, 94 and 152, respectively. In addition, the Ki in test [2] turned out to be 25 nM; in test [3], 2190 nM; in test [4] it was 2370 nM; in test [5], 3810 nM.

Turning to `CCn1c(=O)c2nc(-c3cnn(Cc4cccc(F)c4)c3)[nH]c2n(CC)c1=O`, the Ratio Ki in test [1] was 76; in test [6], 58; in test [7], 91.

In the case of `Cn1c(=O)n(CC2CC2)c(=O)c2[nH]c(-c3cnn(Cc4cccc(C(F)(F)F)c4)c3)nc21`, the Ratio Ki in test [1] worked out at 8; in test [6], 15; in test [7], 7. Moreover, the inhibition constant Ki was determined as 21 nM in test [2], 167 nM in test [3], 312 nM in test [4] and 160 nM in test [5].

As to `CCCn1c(=O)c2[nH]c(-c3cnn(Cc4ccccc4)c3)nc2n(C)c1=O`, the Ratio Ki in test [1] came out at 30; in test [6], 6. Also, the figures for the Ki in test [2], in test [3] and in test [4] were 19 nM, 582 nM and 125 nM, respectively.

With `CCCn1c(=O)c2[nH]c(-c3cnn(Cc4cccnc4)c3)nc2n(CC)c1=O`, the Ratio Ki in test [1] was found to be 23; in test [6], 14. Also, the Ki in test [2] was found to be 22 nM; in test [3], 522 nM; in test [4], 312 nM.

With `CC(C)Cn1c(=O)c2[nH]c(-c3cnn(Cc4ccccc4)c3)nc2n(C)c1=O`, the Ratio Ki in test [1] came to 16; in test [6] it was 19; in test [7] it was 9. The Ki in test [2] turned out to be 21 nM; in test [3] it was 347 nM; in test [4], 408 nM; in test [5], 204 nM.

Consider `Cn1c(=O)c2[nH]c(-c3cnn(Cc4cccc(F)c4)c3)nc2n(C)c1=O`, for which the Ratio Ki in test [1] was 17; in test [6], 7.

For `CCCn1c(=O)c2[nH]c(-c3cnn(Cc4ccc[n+]([O-])c4)c3)nc2n(CC)c1=O`, the Ratio Ki was found to be 2 in test [1] and 4 in test [6]. Further, the Ki in test [2] worked out at 506 nM; in test [3], 1120 nM; in test [4], 1950 nM.

As to `CCn1c(=O)n(CC2CC2)c(=O)c2[nH]c(-c3cnn(Cc4ccccc4)c3)nc21`, the figures for the Ratio Ki in test [1] and in test [6] were 11 and 6, respectively. Besides, the Ki in test [2] turned out to be 27 nM; in test [3] it was 314 nM; in test [4] it was 181 nM.

For the compound `CCCCn1c(=O)c2[nH]c(-c3cnn(Cc4ccccc4)c3)nc2n(C)c1=O`, the Ratio Ki in test [1] was found to be 13; in test [6], 8. For the same compound, the figures for the inhibition constant (Ki) in test [2], in test [3] and in test [4] were 30 nM, 416 nM and 247 nM, respectively.

Take `CCCn1c(=O)c2[nH]c(-c3cnn(Cc4ccccc4)c3)nc2n(CC)c1=O`: the results for the Ratio Ki in test [1] and in test [6] were 9 and 8, respectively. The values for the Ki in test [2], in test [3] and in test [4] were 31 nM, 275 nM and 261 nM, respectively.

In the case of `CCCCn1c(=O)c2[nH]c(-c3cnn(Cc4cccc(F)c4)c3)nc2n(C)c1=O`, the values for the Ratio Ki in test [1] and in test [6] were 11 and 8, respectively. The inhibition constant Ki in test [2] was 26 nM; in test [3], 305 nM; in test [4] it was 217 nM.

On to `CC(C)Cn1c(=O)c2[nH]c(-c3cn[nH]c3)nc2n(C)c1=O`, for which the Ratio Ki worked out at 9 in test [1] and 33 in test [6]. For the same compound, the inhibition constant (Ki) was found to be 42 nM in test [2], 376 nM in test [3] and 1390 nM in test [4].

On to `CCCn1c(=O)c2[nH]c(-c3cnn(Cc4ccccn4)c3)nc2n(CC)c1=O`, for which the Ratio Ki in test [1] and in test [6] was 9 throughout. In addition, the Ki in test [2] stood at 46 nM; in test [3], 410 nM; in test [4], 411 nM.

As for `CCn1c(=O)n(CC(C)C)c(=O)c2[nH]c(-c3cn[nH]c3)nc21`, the Ratio Ki in test [1] worked out at 2; in test [6] it was 9. Moreover, the Ki is 141 nM in test [2], 348 nM in test [3] and 1220 nM in test [4].

On to `CCn1c(=O)c2[nH]c(-c3cn[nH]c3)nc2n(C)c1=O`, for which, in test [2], the inhibition constant Ki is 120 nM.

`CCCn1c(=O)c2[nH]c(-c3cn[nH]c3)nc2n(CC)c1=O`: the Ratio Ki is 4 in test [1] and 10 in test [6]. Also, the figures for the inhibitory constant (Ki) in test [2], in test [3] and in test [4] were 49 nM, 178 nM and 496 nM, respectively.

For the compound `CC(C)Cn1c(=O)c2[nH]c(-c3cnn(Cc4cccc(C(F)(F)F)c4)c3)nc2n(C)c1=O`, the Ratio Ki in test [1] and in test [6] was 3 throughout. The inhibition constant Ki was 199 nM in test [2], 617 nM in test [3] and 633 nM in test [4].

With `CCCn1c(=O)c2[nH]c(-c3cnn(Cc4noc(-c5ccc(Cl)cc5)n4)c3)nc2n(CC)c1=O`, the Ratio Ki is above 18 in test [1] and above 15 in test [6]. Further, the inhibition constant Ki was 335 nM in test [2], above 6000 nM in test [3] and above 5000 nM in test [4].

In the case of `Cn1c(=O)c2nc(-c3cnn(Cc4cccc(C(F)(F)F)c4)c3)[nH]c2n(C)c1=O`, the results for the Ratio Ki in test [1], in test [6] and in test [7] were 992, 686 and 100, respectively.

As for `CCCn1c(=O)c2[nH]c(-c3cnn(Cc4cc(-c5ccc(Cl)cc5)on4)c3)nc2n(CC)c1=O`, the Ratio Ki was determined as 5 in test [1] and 18 in test [6]. Besides, the inhibition constant Ki in test [2] is 42 nM; in test [3], 200 nM; in test [4], 781 nM.

Consider `CCn1c(=O)c2nc(-c3cnn(Cc4cccc(C(F)(F)F)c4)c3)[nH]c2n(CC)c1=O`, for which the Ratio Ki in test [1] turned out to be 44; in test [6], 34; in test [7] it was 34.

With `CCCn1c(=O)c2[nH]c(-c3cnn(Cc4cccc(C(F)(F)F)c4)c3)nc2n(CCC)c1=O`, the values for the Ratio Ki in test [1], in test [6] and in test [7] were 12, 28 and 10, respectively.
